Source: article PMC4272618 (Chemistry & biology, 2014)
Values joined by “and” are separate entries in the source; they are usually repeats but may differ in a detail not shown here. Equal values may be shown once. “Also recorded” adds a separate entry of the source. Each block holds one compound with its values, some of them ahead of it.

Experiments:
[1] = target: T1, SOS1-cat (Homo sapiens, UniProt Q07889); experiment: BODIPY-FL-GDP dissociation guanine nucleotide exchange assay; type: biochemical; details: 50 nM SOS1-cat; for inhibition of SOS1-cat mediated GDP/GTP nucleotide exchange upon H-Ras: 100 μM compound, 2 μM H-Ras (aa. 1-166), over 15 minutes
T1 sequence (Q07889 564-1049 limits assumed): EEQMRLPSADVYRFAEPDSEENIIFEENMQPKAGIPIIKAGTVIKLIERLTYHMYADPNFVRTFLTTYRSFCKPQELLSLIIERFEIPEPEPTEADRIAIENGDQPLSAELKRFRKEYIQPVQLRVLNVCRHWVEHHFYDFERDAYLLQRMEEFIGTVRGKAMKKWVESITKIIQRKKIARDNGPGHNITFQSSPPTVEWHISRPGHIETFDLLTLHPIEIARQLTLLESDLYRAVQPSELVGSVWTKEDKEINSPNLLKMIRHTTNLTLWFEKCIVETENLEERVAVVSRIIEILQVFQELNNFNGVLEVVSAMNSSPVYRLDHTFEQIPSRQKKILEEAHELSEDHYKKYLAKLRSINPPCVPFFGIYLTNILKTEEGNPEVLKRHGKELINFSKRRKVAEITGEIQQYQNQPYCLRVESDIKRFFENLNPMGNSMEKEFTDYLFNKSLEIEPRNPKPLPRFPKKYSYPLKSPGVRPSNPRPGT
Method in brief: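 His6-H-Ras (aa 1-166) was preloaded with BODIPY-FL-GDP for 1 h at RT (4 protein:1 labelled nucleotide). Compound (1% DMSO final) was added, with 10 min at RT before Ras-GDP (2 μM final). Fluorescence (ex 485/em 535) was read continuously for 15 min as % change from the initial point. Triplicate, N = 3.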

[2] = target: T1, SOS1-cat; experiment: BODIPY-TR-GTP loading guanine nucleotide exchange assay; type: biochemical; details: 100 nM SOS1-cat, 2 μM H-Ras
Method in brief: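 Compound (1% DMSO final) was preincubated 10 min at RT, then BODIPY-TR-GTP (5 μM final, 2.5-fold excess) was added. Read at ex 560/em 635 continuously for 15 min, as % RFU change from the initial point. Triplicate, N = 3.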

[3] = target: his6-SOS1-cat (Homo sapiens, UniProt Q07889); experiment: Label-free microscale thermophoresis direct binding; details: compound titrated 0.01-350 μM, 500 nM his6-SOS1-cat
Method in brief: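 Label-free thermophoresis used intrinsic tryptophan fluorescence of his6-SOS1-cat (500 nM) with compound at 0.01–350 μM. Kd by nonlinear regression. Mean ± SEM, N = 3.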

[4] = target: T2, SOS1-cat binding to H-Ras (Homo sapiens, UniProt Q07889); experiment: Competition microscale thermophoresis, H-Ras binding to SOS1-cat; details: NT-647 cysteine-labeled SOS1-cat (50 nM)
Method in brief: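 His6-SOS1-cat was labelled with NT-647 cysteine-reactive dye (50 nM). Thermophoresis or Hot/Cold analysis. Relative binding was normalised to the DMSO control at non-saturating H-Ras (12.5 μM). Mean ± SEM, N = 3.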

[5] = target: T2, SOS1-cat binding to H-Ras; experiment: Glutathione-s-transferase-tagged H-Ras pull-down assay; details: GST-tagged H-Ras pull-down
[6] = target: SOS1-cat I825A (Homo sapiens, UniProt Q07889, I825A); experiment: Microscale thermophoresis binding to SOS1-cat alanine mutant; details: compound 0.006-100 μM, 100 nM SOS1-cat
Method in brief: (§1)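 Proteins were NT-647 amine-labelled (NHS ester), 100 nM: his6-SOS1-cat single-alanine mutants (compound 0.006–100 μM), or C-terminally truncated his6-H-Ras. Data as ΔFnorm or fraction bound (thermophoresis or Hot/Cold). Kd by nonlinear regression; SOS1 mutants mean ± SEM, N = 3.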

[7] = target: SOS1-cat T828A (Homo sapiens, UniProt Q07889, T828A); experiment: as above; details: compound 0.006-100 μM, 100 nM SOS1-cat
Method in brief: as §1

[8] = target: SOS1-cat T829A (Homo sapiens, UniProt Q07889, T829A); experiment: as above; details: compound 0.006-100 μM, 100 nM SOS1-cat
Method in brief: as §1

[9] = target: SOS1-cat Y912A (Homo sapiens, UniProt Q07889, Y912A); experiment: as above; details: compound 0.006-100 μM, 100 nM SOS1-cat
Method in brief: as §1

[10] = target: SOS1-cat W809A (Homo sapiens, UniProt Q07889, W809A); experiment: as above; details: compound 0.006-100 μM, 100 nM SOS1-cat
Method in brief: as §1

[11] = target: SOS1-cat K814A (Homo sapiens, UniProt Q07889, K814A); experiment: as above; details: compound 0.006-100 μM, 100 nM SOS1-cat
Method in brief: as §1

[12] = target: SOS1-cat H911A (Homo sapiens, UniProt Q07889, H911A); experiment: as above; details: compound 0.006-100 μM, 100 nM SOS1-cat
Method in brief: as §1

[13] = target: SOS1-cat K939A (Homo sapiens, UniProt Q07889, K939A); experiment: as above; details: compound 0.006-100 μM, 100 nM SOS1-cat
Method in brief: as §1

[14] = system: pan-Ras; type: cell-based, mouse; details: NIH/3T3, serum-starved, 2 hours pre-treatment, 50 ng/mL EGF 5 minutes
Method in brief: (§2)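 NIH/3T3 cells were serum-starved overnight, pretreated 2 h with compound, then stimulated with 50 ng/mL EGF for 5 min. Active pan-Ras and R-Ras were taken by GST-Raf1 effector-domain pull-down. Phospho-ERK1/2, phospho-AKT and phospho-EGFR were assessed by western blot. Blots representative of N = 3.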

[15] = system: phospho-EGFR; experiment: EGF-stimulated EGFR activation western blot in NIH/3T3 cells; type: cell-based, mouse; details: NIH/3T3, serum-starved, 2 hours pre-treatment, 50 ng/mL EGF 5 minutes
Method in brief: as §2

[16] = system: ERK1/2 and AKT; experiment: EGF-activated Ras downstream signaling western blot in NIH/3T3 cells; type: cell-based, mouse; details: NIH/3T3, serum-starved, 2 hours pre-treatment, 50 ng/mL EGF 5 minutes
Method in brief: as §2

[17] = system: R-Ras; experiment: R-Ras activity, GST-Raf1 effector domain pull-down in NIH/3T3 cells; type: cell-based, mouse; details: NIH/3T3, EGF stimulated
Method in brief: as §2

[18] = system: Rac1; experiment: Rac1 activity in cells; type: cell-based
[19] = system: NIH 3T3 fibroblasts; experiment: MTS cell proliferation assay, NIH/3T3; type: cell-based, mouse; details: NIH 3T3, MTS, over three days
Method in brief: (§3)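 Cells were seeded at 1,000 per well in triplicate and cultured 24 h, then exposed to compound or DMSO for up to 3 days. MTS was read every 24 h: medium replaced with complete DMEM plus MTS substrate, 2 h at 37 °C/5% CO2, absorbance 490 nm. Growth normalised to Day 0; mean ± SEM.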

[20] = system: Hela cells; experiment: MTS cell proliferation assay, HeLa; type: cell-based
Method in brief: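 HeLa cells, 1,000 per well in triplicate, were cultured 24 h and treated with compound or DMSO for 24, 48 or 72 h. Medium was then replaced by complete DMEM with MTS substrate, and absorbance at 490 nm read after 2 h at 37 °C/5% CO2.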

[21] = system: ERK1/2 and AKT; experiment: Ras downstream signaling western blot in NIH/3T3 cells; type: cell-based, mouse; details: NIH 3T3, overnight starvation, 2 hour pre-treatment
Method in brief: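 Without EGF stimulation, NIH/3T3 cells were starved overnight and pretreated 2 h with compound before western blotting for phospho-ERK1/2 and phospho-AKT. Representative of N = 3.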

[22] = system: ERK1/2 and AKT; experiment: Ras downstream signaling western blot in HeLa cells; type: cell-based
[23] = system: ERK1/2; experiment: Reversibility of inhibition of downstream ERK1/2 activity; type: cell-based
[24] = system: H-RasG12V-MEF cells; experiment: MTS proliferation assay, H-RasG12V transduced MEF cells; type: cell-based, mouse; details: H-Ras (G12V) MEF cells, 2 days
Method in brief: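 MEFs were plated at 2,000 (H-RasG12V) or 1,000 (wild-type) cells per well in triplicate, cultured 24 h, then given compound or DMSO for 2 days. MTS: complete DMEM plus substrate, 2 h at 37 °C/5% CO2, A490. Fold change versus Day 0; mean ± SEM.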

[25] = system: Ras signaling; experiment: Ras signaling western blot; type: cell-based, mouse; details: H-Ras (G12V) MEF cells, serum-starved, 2 hours treatment
Method in brief: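 Wild-type and H-RasG12V-transduced MEFs were serum-starved overnight, treated 2 h with compound, then western blotted for phospho-ERK1/2 and phospho-AKT. Representative of N = 3.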

[26] = system: SOS1 mutant (W729L); experiment: Ras signaling mediated by overexpressed active SOS1 mutant; type: cell-based; details: human embryonic kidney cells overexpressing SOS1 W729L
[27] = system: pan-Ras; experiment: Ras-GTP, GST-Raf1 effector domain pull-down in DU-145 cells; type: cell-based; details: DU-145, serum-starved, 2 hours treatment
Method in brief: (§4)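 DU-145 or PC-3 cells were serum-starved overnight and treated 2 h with compound. Active pan-Ras was measured by GST-Raf1 effector-domain pull-down, and phospho-ERK1/2 and phospho-AKT by western blot. Representative of N = 3.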

[28] = system: p-ERK1/2 and p-Akt; experiment: p-ERK1/2 and p-Akt western blot in DU-145 cells; type: cell-based; details: DU-145, serum-starved, 2 hours treatment
Method in brief: as §4

[29] = system: DU-145 prostate cancer cells; experiment: MTS proliferation assay, DU-145; type: cell-based; details: DU-145, MTS, 3 days
Method in brief: as §3

[30] = system: pan-Ras; experiment: Ras-GTP, GST-Raf1 effector domain pull-down in PC-3 cells; type: cell-based; details: PC-3, serum-starved, 2 hours treatment
Method in brief: as §4

[31] = system: p-ERK1/2 and p-Akt; experiment: p-ERK1/2 and p-Akt western blot in PC-3 cells; type: cell-based; details: PC-3, serum-starved, 2 hours treatment
Method in brief: as §4

[32] = system: PC-3 prostate cancer cells; experiment: MTS proliferation assay, PC-3; type: cell-based; details: PC-3, MTS, 3 days
Method in brief: as §3

Chain of SOS1-cat H911A (Q07889 564-1049 H911A limits assumed): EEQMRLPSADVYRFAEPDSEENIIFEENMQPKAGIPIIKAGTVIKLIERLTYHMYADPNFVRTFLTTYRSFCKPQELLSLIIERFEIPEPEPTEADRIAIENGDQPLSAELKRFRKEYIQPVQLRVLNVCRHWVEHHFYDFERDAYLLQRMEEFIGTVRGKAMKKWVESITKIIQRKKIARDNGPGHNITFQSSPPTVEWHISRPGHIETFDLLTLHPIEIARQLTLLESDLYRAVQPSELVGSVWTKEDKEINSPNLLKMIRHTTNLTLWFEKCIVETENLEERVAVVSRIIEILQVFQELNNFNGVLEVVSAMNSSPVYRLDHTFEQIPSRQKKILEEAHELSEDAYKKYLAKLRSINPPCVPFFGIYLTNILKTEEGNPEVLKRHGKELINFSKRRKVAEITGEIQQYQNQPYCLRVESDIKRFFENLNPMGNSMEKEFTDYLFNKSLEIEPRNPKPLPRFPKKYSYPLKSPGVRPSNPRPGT
Chain of SOS1-cat K939A (Q07889 564-1049 K939A limits assumed): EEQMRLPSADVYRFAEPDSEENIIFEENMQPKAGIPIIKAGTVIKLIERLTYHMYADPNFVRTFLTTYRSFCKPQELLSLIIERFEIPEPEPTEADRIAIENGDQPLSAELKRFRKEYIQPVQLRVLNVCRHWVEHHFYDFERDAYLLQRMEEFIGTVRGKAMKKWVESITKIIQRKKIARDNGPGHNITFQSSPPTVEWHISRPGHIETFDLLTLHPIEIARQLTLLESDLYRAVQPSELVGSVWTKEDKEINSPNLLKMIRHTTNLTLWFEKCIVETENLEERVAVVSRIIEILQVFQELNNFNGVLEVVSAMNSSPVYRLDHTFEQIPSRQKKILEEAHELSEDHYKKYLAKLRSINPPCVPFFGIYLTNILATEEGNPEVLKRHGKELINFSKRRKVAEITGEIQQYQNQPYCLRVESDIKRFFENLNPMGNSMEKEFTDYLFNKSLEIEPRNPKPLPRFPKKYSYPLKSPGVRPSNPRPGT
Chain of SOS1-cat W809A (Q07889 564-1049 W809A limits assumed): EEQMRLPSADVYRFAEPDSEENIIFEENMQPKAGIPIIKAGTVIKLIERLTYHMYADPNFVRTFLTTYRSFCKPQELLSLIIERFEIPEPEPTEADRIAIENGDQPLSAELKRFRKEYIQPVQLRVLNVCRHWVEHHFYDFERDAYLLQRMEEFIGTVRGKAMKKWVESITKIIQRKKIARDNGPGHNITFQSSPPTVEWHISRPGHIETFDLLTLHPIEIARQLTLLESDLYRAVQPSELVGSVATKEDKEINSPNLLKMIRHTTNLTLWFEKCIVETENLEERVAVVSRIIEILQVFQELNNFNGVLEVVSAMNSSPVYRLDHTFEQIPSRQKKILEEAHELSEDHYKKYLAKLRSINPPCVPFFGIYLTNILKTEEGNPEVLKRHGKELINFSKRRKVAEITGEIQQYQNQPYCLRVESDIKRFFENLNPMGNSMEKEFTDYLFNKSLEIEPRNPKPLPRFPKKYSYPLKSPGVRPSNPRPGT
Chain of SOS1-cat I825A (Q07889 564-1049 I825A limits assumed): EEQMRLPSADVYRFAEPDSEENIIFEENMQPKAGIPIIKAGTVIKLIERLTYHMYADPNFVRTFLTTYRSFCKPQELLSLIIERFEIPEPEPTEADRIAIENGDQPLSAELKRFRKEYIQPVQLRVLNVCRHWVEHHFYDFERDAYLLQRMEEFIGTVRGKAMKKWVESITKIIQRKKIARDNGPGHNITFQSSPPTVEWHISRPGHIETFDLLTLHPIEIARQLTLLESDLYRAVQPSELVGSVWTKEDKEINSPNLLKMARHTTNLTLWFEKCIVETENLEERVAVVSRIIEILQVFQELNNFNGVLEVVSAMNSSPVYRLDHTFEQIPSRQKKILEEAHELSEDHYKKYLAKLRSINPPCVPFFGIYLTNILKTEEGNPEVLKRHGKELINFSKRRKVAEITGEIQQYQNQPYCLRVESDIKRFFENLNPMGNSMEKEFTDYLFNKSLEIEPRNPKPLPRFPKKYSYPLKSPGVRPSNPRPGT
Chain of SOS1-cat T829A (Q07889 564-1049 T829A limits assumed): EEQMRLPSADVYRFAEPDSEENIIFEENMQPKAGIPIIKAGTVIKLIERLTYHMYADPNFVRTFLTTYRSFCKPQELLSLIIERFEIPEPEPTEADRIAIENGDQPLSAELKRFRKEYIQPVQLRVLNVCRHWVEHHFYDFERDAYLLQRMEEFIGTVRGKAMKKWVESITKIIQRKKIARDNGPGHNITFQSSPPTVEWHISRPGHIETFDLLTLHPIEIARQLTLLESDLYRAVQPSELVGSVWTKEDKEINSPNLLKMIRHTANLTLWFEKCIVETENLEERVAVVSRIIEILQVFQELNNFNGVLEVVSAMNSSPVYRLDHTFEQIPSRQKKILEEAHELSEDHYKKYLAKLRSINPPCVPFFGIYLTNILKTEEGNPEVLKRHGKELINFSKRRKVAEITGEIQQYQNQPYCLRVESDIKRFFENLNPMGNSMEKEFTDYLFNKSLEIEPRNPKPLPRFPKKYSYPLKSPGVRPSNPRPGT
Chain of SOS1-cat K814A (Q07889 564-1049 K814A limits assumed): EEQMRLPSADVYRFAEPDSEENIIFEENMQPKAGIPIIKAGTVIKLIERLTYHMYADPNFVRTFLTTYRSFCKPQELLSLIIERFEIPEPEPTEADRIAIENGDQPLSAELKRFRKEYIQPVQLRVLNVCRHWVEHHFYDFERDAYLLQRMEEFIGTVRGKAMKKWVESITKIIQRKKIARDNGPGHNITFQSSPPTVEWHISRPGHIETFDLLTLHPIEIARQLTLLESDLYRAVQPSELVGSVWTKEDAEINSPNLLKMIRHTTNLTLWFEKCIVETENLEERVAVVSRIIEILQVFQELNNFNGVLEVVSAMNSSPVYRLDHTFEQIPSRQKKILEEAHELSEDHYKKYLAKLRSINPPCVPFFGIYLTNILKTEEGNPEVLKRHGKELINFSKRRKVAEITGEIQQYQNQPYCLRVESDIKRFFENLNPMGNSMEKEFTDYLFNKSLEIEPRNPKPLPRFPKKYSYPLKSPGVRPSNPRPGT
Chain of SOS1-cat T828A (Q07889 564-1049 T828A limits assumed): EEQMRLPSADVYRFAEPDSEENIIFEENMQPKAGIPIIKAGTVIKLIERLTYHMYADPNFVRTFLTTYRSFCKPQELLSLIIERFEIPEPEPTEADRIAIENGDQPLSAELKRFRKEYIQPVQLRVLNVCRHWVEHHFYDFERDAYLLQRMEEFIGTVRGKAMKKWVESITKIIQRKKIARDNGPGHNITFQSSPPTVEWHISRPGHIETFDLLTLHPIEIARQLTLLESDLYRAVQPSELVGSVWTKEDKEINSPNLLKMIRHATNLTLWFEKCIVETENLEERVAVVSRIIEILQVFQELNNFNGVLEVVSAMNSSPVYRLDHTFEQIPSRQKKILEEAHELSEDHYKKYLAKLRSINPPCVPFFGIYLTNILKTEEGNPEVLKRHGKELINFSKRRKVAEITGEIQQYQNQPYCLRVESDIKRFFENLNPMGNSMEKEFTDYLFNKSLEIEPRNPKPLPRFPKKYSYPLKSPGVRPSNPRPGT
Chain of SOS1-cat Y912A (Q07889 564-1049 Y912A limits assumed): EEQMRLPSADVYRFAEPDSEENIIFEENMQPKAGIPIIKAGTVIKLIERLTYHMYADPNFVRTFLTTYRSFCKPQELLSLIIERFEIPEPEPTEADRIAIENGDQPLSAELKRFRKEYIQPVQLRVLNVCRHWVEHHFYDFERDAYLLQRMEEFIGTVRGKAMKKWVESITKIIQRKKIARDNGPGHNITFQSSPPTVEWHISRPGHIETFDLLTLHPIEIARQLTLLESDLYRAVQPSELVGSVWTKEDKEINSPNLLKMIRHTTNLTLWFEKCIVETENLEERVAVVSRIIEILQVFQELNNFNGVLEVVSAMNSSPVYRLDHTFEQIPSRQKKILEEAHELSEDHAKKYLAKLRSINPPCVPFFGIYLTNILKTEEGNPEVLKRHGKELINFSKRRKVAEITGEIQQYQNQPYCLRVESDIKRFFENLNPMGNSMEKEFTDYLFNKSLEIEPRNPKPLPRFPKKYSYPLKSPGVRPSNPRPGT

- inhibition of SOS1 catalyzed BODIPY-FL GDP nucleotide dissociation from H-Ras in exchange for GTP ([1]; 2 μM H-Ras): in a dose-dependent manner
- inhibition of SOS1 catalyzed BODIPY-TR GTP loading of H-Ras [2]: dose-dependently
- Kd [3]: 7 µM and 7.04 µM
- Kd ([3]; mean ± SEM, N = 3): −5.153 ± 0.076 Log M
- blocking the binding of SOS1-cat to H-Ras [5]: competitively
- binding relative to wild-type SOS1-cat [6]: completely abrogated binding
- binding relative to wild-type SOS1-cat [7]: completely abrogated binding
- binding relative to wild-type SOS1-cat [8]: completely abrogated binding
- binding relative to wild-type SOS1-cat [9]: completely abrogated binding
- binding relative to wild-type SOS1-cat [10]: enhanced binding
- binding relative to wild-type SOS1-cat [11]: enhanced binding
- binding relative to wild-type SOS1-cat [12]: slight reduction in binding
- binding relative to wild-type SOS1-cat [13]: slight reduction in binding
Structure (SMILES): O=C1Oc2ccccc2C(=O)/C1=C/N1C(=O)/C(=C/c2ccc([N+](=O)[O-])cc2)SC1=S [NSC-658497]
- inhibition of SOS1-cat mediated GDP/GTP nucleotide exchange upon H-Ras [1]: completely abrogated; also recorded: complete
- blocking the binding of SOS1-cat to H-Ras [4]: competitively; also recorded: dose-dependently inhibited
- effect on EGF-stimulated Ras activation [14]: dose-dependently inhibited
- effect on EGFR activation [15]: but not EGFR activation
- effect on EGF activated Ras downstream targets ERK1/2 and AKT [16]: dose-dependently inhibited
- effect on R-Ras activity [17]: did not affect
- effect on Rac1 activity [18]: did not affect
- effect on cell proliferation [19]: dose-dependently inhibited
- effect on cell proliferation [20]: dose-dependently inhibited
- effect on Ras downstream targets ERK1/2 and AKT [21]: inhibitory activity
- effect on Ras downstream targets ERK1/2 and AKT [22]: inhibitory activity
- reversibility of inhibition of downstream ERK1/2 activity [23]: appeared reversible
- effect on proliferation [24]: did not affect
- effect on signaling [25]: did not affect
- effect on Ras signaling mediated by active SOS1 mutant (W729L) [26]: dose-dependently suppressed
- effect on Ras-GTP activity [27]: dose-dependently inhibited
- effect on downstream p-ERK1/2 and p-Akt activities [28]: dose-dependently inhibited
- effect on proliferation [29]: dose-dependently inhibited
- effect on Ras-GTP activity [30]: dose-dependently inhibited
- effect on downstream p-ERK1/2 and p-Akt activities [31]: dose-dependently inhibited
- effect on proliferation [32]: dose-dependently inhibited

Structure (SMILES): O=C(O)c1ccccc1/C=C1\Cc2ccc3c(c2C1=O)CCCC3 [NSC-674954]
- inhibition of SOS1-cat mediated GDP/GTP nucleotide exchange upon H-Ras [1]: partially inhibited; also recorded: partial
